From ChEMBL document CHEMBL1143969, “Synthesis and pharmacological evaluation of bicyclic SNC80 analogues with separated benzhydryl moiety” (Bioorg Med Chem, 2008)

How the values were obtained:
[1] = biological target: Nociceptin receptor (Homo sapiens) (UniProt P41146); assay: Displacement of [3H]nociceptin from human ORL1 receptor expressed in HEK293 cells at 10 uM; type: cell-based
[2] = biological target: T1, Delta-type opioid receptor (Homo sapiens, UniProt P41143); assay: Displacement of [3H]deltorphine 2 from human delta opioid receptor expressed in CHOK1 cells at 10 uM; type: cell-based; conditions: CHO-K1
T1 sequence (P41143 whole entry): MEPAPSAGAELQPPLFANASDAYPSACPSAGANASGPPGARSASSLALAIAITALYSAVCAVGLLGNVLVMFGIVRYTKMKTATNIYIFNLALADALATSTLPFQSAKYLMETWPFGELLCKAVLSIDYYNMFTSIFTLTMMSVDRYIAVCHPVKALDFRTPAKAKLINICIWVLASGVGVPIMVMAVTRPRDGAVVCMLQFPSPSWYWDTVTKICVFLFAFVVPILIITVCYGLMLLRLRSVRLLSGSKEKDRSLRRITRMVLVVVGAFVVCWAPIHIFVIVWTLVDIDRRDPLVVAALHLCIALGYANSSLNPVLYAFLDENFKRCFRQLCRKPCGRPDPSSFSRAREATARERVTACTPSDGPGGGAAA
In short: (§1)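 Membranes diluted 1:87 in 50 mmol/L Tris-HCl, 5 mmol/L MgCl2, pH 7.4; radioligand solution 10 nmol/L (stock), 0.5% DMSO. Incubated 120 min at rt, filtered through PEI-soaked GF/B filters, washed three times with cold buffer, dried 1 h at 55 °C, scintillation counted. Naloxone defines non-specific binding. Ki determined where inhibition at 10 µM exceeded 50%.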

[3] = biological target: T2, Mu-type opioid receptor (Homo sapiens, UniProt P35372); assay: Displacement of [3H]naloxone from human mu opioid receptor expressed in CHOK1 cells; type: cell-based, CHO-K1
T2 sequence (P35372 whole entry): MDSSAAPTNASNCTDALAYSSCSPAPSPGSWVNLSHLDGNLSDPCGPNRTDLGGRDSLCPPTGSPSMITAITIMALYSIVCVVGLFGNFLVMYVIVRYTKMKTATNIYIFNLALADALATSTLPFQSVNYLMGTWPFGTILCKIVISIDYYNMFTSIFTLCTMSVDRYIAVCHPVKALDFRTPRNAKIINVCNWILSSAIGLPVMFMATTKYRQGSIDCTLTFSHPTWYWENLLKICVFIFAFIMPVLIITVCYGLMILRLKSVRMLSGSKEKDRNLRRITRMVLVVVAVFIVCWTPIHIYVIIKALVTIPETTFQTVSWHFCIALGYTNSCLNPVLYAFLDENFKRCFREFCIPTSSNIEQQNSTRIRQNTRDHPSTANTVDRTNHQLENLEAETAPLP
In short: (§2)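 Membranes in Tris-HCl pH 7.4 + 0.06% BSA, premixed with wheatgerm agglutinin SPA beads; radioligand solution 10 nmol/L (stock), ~25% DMSO in added solutions. Incubated 150 min at rt, centrifuged 20 min at 500 rpm, counted by scintillation proximity. Naloxone defines non-specific binding. Ki determined where inhibition at 10 µM exceeded 50%.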

[4] = biological target: T2, Mu-type opioid receptor; assay: Displacement of [3H]naloxone from human mu opioid receptor expressed in CHOK1 cells at 10 uM; type: cell-based; conditions: CHO-K1; in short: as §2
[5] = biological target: T3, Kappa-type opioid receptor (Homo sapiens, UniProt P41145); assay: Displacement of [3H]C1-977 from human kappa opioid receptor expressed in HEK293 cells; type: cell-based
T3 sequence (P41145 whole entry): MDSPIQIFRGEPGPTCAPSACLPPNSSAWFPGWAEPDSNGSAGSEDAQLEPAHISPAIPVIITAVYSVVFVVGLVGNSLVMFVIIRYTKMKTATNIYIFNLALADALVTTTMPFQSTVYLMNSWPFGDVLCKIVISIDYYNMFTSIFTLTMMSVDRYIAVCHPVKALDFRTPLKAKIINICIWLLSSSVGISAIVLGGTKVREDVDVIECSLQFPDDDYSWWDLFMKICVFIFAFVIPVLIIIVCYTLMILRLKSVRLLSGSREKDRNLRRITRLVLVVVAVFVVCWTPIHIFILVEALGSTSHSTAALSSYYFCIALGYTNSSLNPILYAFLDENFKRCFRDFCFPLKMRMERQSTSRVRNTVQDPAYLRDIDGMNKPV
In short: (§3)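 SPA format as for mu: membranes diluted 1:34 in 50 mmol/L Tris-HCl, 0.05% NaN3, pH 7.4, mixed with wheatgerm agglutinin SPA beads; 150 min at rt, centrifugation, scintillation counting. Ki determined where inhibition at 10 µM exceeded 50%.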

[6] = biological target: T3, Kappa-type opioid receptor; assay: Displacement of [3H]C1-977 from human kappa opioid receptor expressed in HEK293 cells at 10 uM; type: cell-based; in short: as §3
[7] = biological target: T1, Delta-type opioid receptor; assay: Displacement of [3H]deltorphine 2 from human delta opioid receptor expressed in CHOK1 cells; type: cell-based, CHO-K1
In short: as §1, with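 “binding.” for “binding. Ki determined where inhibition at 10 µM exceeded 50%.”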

Nociceptin receptor (Homo sapiens), sequence (P41146 whole entry): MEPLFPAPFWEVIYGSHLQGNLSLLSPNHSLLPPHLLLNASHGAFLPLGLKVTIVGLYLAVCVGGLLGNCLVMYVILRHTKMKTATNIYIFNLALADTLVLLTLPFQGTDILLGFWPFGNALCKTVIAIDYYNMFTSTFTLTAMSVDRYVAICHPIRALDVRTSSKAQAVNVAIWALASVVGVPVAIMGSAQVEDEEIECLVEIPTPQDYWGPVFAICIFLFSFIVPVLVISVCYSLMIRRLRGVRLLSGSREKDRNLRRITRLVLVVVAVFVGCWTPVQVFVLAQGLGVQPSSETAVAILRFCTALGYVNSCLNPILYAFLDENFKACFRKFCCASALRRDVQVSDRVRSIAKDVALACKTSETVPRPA

SMILES	inhibition [1] [%]	inhibition [2] [%]	Ki [3] [µM]	inhibition [4] [%]	Ki [5] [µM]	inhibition [6] [%]	Ki [7] [µM]
C=CCN1C[C@@H]2C(c3ccccc3)=CC[C@H]1CN2Cc1ccc(C(=O)N(CC)CC)cc1	9	14	6.8	56	0.89	76	
C=CCN1C[C@H]2C(c3ccccc3)=CC[C@@H]1CN2Cc1ccc(C(=O)N(CC)CC)cc1	< 10	87	0.25	91		31	0.74
C=CCN1C[C@@H]2[C@H](c3ccccc3)CC[C@H]1CN2Cc1ccc(C(=O)N(CC)CC)cc1	7	6	7.3	56	1.7	73	
CCCN1C[C@@H]2[C@@H](c3ccccc3)CC[C@H]1CN2Cc1ccc(C(=O)N(CC)CC)cc1	3	4		44		49	
CCCN1C[C@@H]2[C@H](c3ccccc3)CC[C@H]1CN2Cc1ccc(C(=O)N(CC)CC)cc1	1	4	5.7	61	2.4	63	
CCCN1C[C@@H]2C(c3ccccc3)=CC[C@H]1CN2Cc1ccc(C(=O)N(CC)CC)cc1	45	20		55		22	
C=CCN1C[C@@H]2[C@@H](c3ccccc3)CC[C@H]1CN2Cc1ccc(C(=O)N(CC)CC)cc1	14	34	6.32	58	1.1	76	
